According to ChEMBL document CHEMBL1129476, “In vivo activity and hydrophobicity of cytostatic aziridinyl quinones” (J Med Chem, 1996):

What was measured:
[1] = E1/2 for the half-wave potential at pH=7.0 in V57; type: ADME
[2] = Observed rate of hydrolysis (logKobs) (pH=4.0); type: ADME
In short: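 Hydrolysis followed by cyclic voltammetry at 20 °C in deaerated 0.1 M acetate buffers (pH 5.0–3.5) or 0.02 M NaH2PO4 (pH 3.5, 3.0), ionic strength 0.1 M (NaNO3). Decrease of the parent cathodic peak tracked over time. Pseudo-first-order kobs from linear regression of log concentration versus time.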

[3] = Electrochemically observed pKa (pKred) of aziridines; type: physicochemical; settings: read-out: pKred
B16 = test: log 1/D125 or the dose (mmol/kg) to give 125%T/C ratio (B16) in vivo; type: functional, Mus musculus
Nucleic Acid = test: (§1) DNA cross link ratio at pH=5.0 and 50 umol/L compound; type: functional
Fungi = test: (§2) log 1/MIC for fungi in mmol/L; type: functional
L1210 [4] = test: log 1/D125 for the dose (mmol/kg) to give 125%T/C ratio (L1210) in vivo; type: functional, Mus musculus
L1210 [5] = test: log 1/ID75 for the in vitro clonogenic L1210 assay with ID75 in umol/L; type: functional, Mus musculus
[6] = log KGSH for the rate k of glutathione (GSH) consumption in 1/s; type: functional
[7] = log 1/LD50 for LD50 (mmol/kg); type: ADME
[8] = log 1/anion production.; type: functional
[9] = as §1; type: functional
[10] = Partition coefficient (logP); type: physicochemical; settings: octanol/water
In short: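 Micro shake-flask: buffered aqueous compound solution (pH 6.50) shaken with an equal volume of water-saturated 1-octanol at room temperature, 3 × 120 s. Centrifuged 14000g, 15 min. Aqueous phase analysed by RP-HPLC against the unshaken solution (methanol 30, 50 or 70 wt%, 1.0 mL/min, UV 254 nm). Run in duplicate, or quadruplicate if needed.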

[11] = HPLC capacity factor (logK); type: ADME
[12] = as §2; type: functional

SMILES | E 1/2 [1] | Log Kobs [2] | pKa [3] | Log 1/D125 (mM kg-1) (B16) | DNA cross-link ratio (Nucleic Acid) | Log 1/MIC (mM L-1) (Fungi) | Log 1/D125 (L1210) (mM kg-1) (L1210 [4]) | Log 1/ID75 (uM L-1) (L1210 [5]) | Log k GSH (s-1) [6] | Log 1/LD50 (mM kg-1) [7] | Log 1/conc (mM min-1 L-1) [8] | lnK [9] | logP [10] | Log K [11] | Log 1/MIC (mM L-1) [12]
CCC1=C(N2CC2)C(=O)C(Br)=C(N2CC2)C1=O | -0.21 | -4.3 | 8.8 | 2.6 | 0.15 | 1.57 | 1.41 | 2.82 | -3 | 1.39 | 2.42 |  |  |  | 
CC1=C(N2CC2)C(=O)C(CCOC(N)=O)=C(N2CC2)C1=O | -0.213 | -4.05 | 8.9 | 3.49 | 0.27 |  | 2.86 | 1.82 | -4.92 | 1.99 | 1.02 |  |  |  | 
CC1=C(N2CC2C)C(=O)C(Br)=C(N2CC2C)C1=O (centres undefined) | -0.194 | -3.85 | 9.2 | 1.71 |  | 1.01 | 1.79 | 2.66 |  | 1.59 | 2.5 | 0.03 |  |  | 
O=C1C=C(N2CC2)C(=O)C=C1N1CC1 | -0.105 | -2.57 | 7.5 | 3.16 | 0.29 | 2.58 | 2.77 | 1.68 | -3.24 | 1.8 | 2.09 |  | 0.18 |  | 
COC(COC(N)=O)C1=C(N2CC2)C(=O)C(C)=C(N2CC2)C1=O (centres undefined) [CARBOQUONE] | -0.182 | -3.65 | 8.6 | 3.32 | 0.26 | -1.19 | 3.21 | 1.05 | -5.15 | 1.73 | 0.57 |  | -0.15 | -0.438 | 
CCOC(=O)NC1=C(N2CC2)C(=O)C(NC(=O)OCC)=C(N2CC2)C1=O [DIAZIQUONE] | -0.149 | -4.25 | 8.3 | 2.32 | 0.14 | -0.29 | 2.26 | -0.57 | -4.64 | 1.54 | 1.56 |  | 0.04 | -0.48 | 
O=C1C(Br)=C(N2CC2)C(=O)C(Br)=C1N1CC1 |  | -4.7 |  |  |  |  |  | 0.35 |  |  | 2.87 |  |  | 0.474 | 1.54
